High-throughput results: PubChem BioAssay, several laboratories
Wee1 degr inh: blocks degradation of human Wee1 kinase; P30291; HeLa Luc-Wee1K328M stability, luciferase luminescence; 100% = proteasome inhibitor MG132 effect; AID 1321; hit rate 1.2% among 220,000; reporter increase, % at 5 µM;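 active means activation above the mean of all tested compounds plus 3 SD, set per screening run, cut at about 8.8% in these data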;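 further: cells exposed to compound for 20 h before luminescence read; 0% = DMSO alone and 100% = MG132 at 30 µM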
p97 inhibitor: human p97 ATPase inhibition | recombinant p97 ATPase, Kinase-Glo ATP luminescence, 3 h | inhibition, % at 8 µM | hit rate 0.42% among 220,000; in the data active means inhibition above about 15%;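 further: 0% = DMSO vehicle and 100% = wells lacking enzyme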
RBBP9 inh: blocks human serine hydrolase RBBP9; hit rate 0.2% among 220,000; recombinant RBBP9, FP-Rh probe fluorescence polarization; inhibition, % at 7.94 µM;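 active means inhibition above the campaign mean of all tested compounds plus 3 SD, cut at about 14% in these data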;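 further: plate controls were DMSO wells with RBBP9 for no effect and wells lacking RBBP9 protein for full effect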
Target sequence (O75884 whole entry, looked up): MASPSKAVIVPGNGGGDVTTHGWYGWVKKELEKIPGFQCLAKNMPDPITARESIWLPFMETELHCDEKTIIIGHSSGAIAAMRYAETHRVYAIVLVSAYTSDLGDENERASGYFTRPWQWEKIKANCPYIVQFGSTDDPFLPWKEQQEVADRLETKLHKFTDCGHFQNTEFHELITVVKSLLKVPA
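System: RBBP9 protein | Quantity: 2.5 µM RBBP9 dispensing solution, before mixing | Reagent: FP-Rh probe, 375 nM dispensing solution | Timing: Enzyme-compound preincubation 30 min, then probe labeling 45 min, 25 °C | Measured by: Fluorescence polarization | Read-out: % inhibition | Replication: One well per compound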
zVAD death inh: blocks zVAD induced death of L929 cells; L929 zVAD necroptosis rescue, ATP luminescence, 24 h; with zVAD 60 µM; viability rescue, % at 10 µM; hit rate 0.38% among 220,000;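 active means activation, scaled between plate controls, above about 75%, limit read from the data; inactive means activation under that limit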;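 further: 0% = zVAD with DMSO and 100% = DMSO alone without zVAD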
PfM18AAP inh-1: PfM18AAP enzyme inhibition; inhibition, % at 7.35 µM; recombinant PfM18AAP, H-Glu-NHMec fluorogenic cleavage; hit rate 1.2% among 290,000;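 active means inhibition above the campaign mean inhibition over all tested compounds plus 3 SD, cut at about 28% in these data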;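 further: 0% = plate median of test compound wells and 100% = 2 mM ZnCl2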
TNF death inh: inhibitors of TNF-alpha induced necroptosis in Jurkat FADD-/- cells; activation (protection from cell death), % at 10 µM; Jurkat FADD-/- TNF necroptosis rescue, ATP luminescence, 24 h; 0 = TNF only, 100 = no-TNF cells; AID 463075; hit rate 0.068% among 220,000;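 active means activation, meaning protection from cell death, of at least 50% relative to plate controls; inactive means activation below 50%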;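 further: necroptosis triggered by 40 ng/mL TNF-alpha added together with compound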
PfM18AAP inh-2: PfM18AAP inhibition, confirmation; recombinant PfM18AAP, H-Glu-NHMec fluorogenic cleavage; shares compounds with PfM18AAP inh-1; AID 2170; inhibition, % at 7.35 µM; hit rate 28% among 2,400;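 active means mean inhibition over replicate wells above the hit cutoff set for the earlier primary screen, cut at about 29% in these data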;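 further: 0% = median of test compound wells and 100% = 2 mM ZnCl2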
CTSL1 counter: counter-screen for PFM18AAP inhibitors: confirmation of human cathepsin L inhibitors | shares compounds with PfM18AAP inh-1 | purified cathepsin L1, Z-Leu-Arg-MCA fluorescence | inhibition, % at 5.96 µM | 2,400 tested, under 10 active | AID 2178;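 active means average inhibition across replicates above the hit cutoff set in the earlier primary screen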;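 further: 0% = median of test compound wells and 100% = Z-Phe-Ala-diazomethylketone 1 µM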
Target sequence (P07711 whole entry, looked up): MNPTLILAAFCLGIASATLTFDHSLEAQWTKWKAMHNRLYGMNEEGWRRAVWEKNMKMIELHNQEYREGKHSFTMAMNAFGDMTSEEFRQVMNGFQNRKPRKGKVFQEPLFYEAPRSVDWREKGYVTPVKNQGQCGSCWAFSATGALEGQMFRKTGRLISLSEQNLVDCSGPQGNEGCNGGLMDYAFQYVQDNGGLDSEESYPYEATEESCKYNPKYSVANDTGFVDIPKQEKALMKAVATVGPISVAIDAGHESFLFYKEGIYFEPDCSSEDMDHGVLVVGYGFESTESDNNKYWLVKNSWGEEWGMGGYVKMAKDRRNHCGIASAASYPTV
The depositor's hits bear a star; · = not tested or not shown. Compounds with a hit are over-represented: about 2.7% of the library has one in this group of screens.

SMILES | Wee1 degr inh | p97 inhibitor | RBBP9 inh | zVAD death inh | PfM18AAP inh-1 | TNF death inh | PfM18AAP inh-2 | CTSL1 counter
O=C(CCC(=O)OCC(=O)c1cccc([N+](=O)[O-])c1)NC1CCCCC1 | 1 | 7 | -4 | 0 | -5 | 1 | · | ·
O=C(Nc1ccc(F)cc1)Nn1cnnc1 | · | · | · | · | 58* | · | 46* | -4
CC(C)=NNc1nc2c(c(=O)[nH]c(=O)n2C)n1CCCc1ccccc1 | · | · | · | · | 36* | · | -29 | -7
Cc1ccccc1NC(=S)C1=C(O)c2sccc2N(C)S1(=O)=O | -2 | 3 | -14 | -1 | 33* | -2 | -47 | 3
Nc1nnnn1CC(=O)N/N=C/c1ccccn1 | 3 | 1 | -1 | 0 | 7 | 0 | · | ·
O=C(N/N=C/c1ccc(O)c(O)c1)N/N=C/c1ccc(O)c(O)c1 | · | · | · | · | 80* | · | 64* | -5
NS(=O)(=O)c1ccc(NC(=S)NNC(=O)c2ccc(Br)o2)cc1 | · | · | · | · | 33* | · | -2 | -1
Cc1ccc(NC(=O)Nc2cccc(F)c2)nc1 | · | · | · | · | 3 | · | · | ·
O=c1[nH]c(=S)[nH]c2c1CN(Cc1ccc(F)cc1)CC2 | · | · | · | · | 37* | · | 9 | 5
COc1ccccc1NC(=O)CCc1nnc2ccc(N3CCC4(CC3)OCCO4)nn12 | · | · | · | · | 7 | · | · | ·
Cc1ccc(-c2ccc(/C=N/c3ncn[nH]3)o2)cc1Cl | 0 | 3 | -8 | 0 | 37* | -1 | 43* | 2
COc1cc(C2C(C(=O)c3cccs3)=C(O)C(=O)N2c2cc(C)on2)ccc1O (centres undefined) | -2 | 5 | -2 | 0 | 55* | 1 | -47 | -3
CC(=O)c1cccc(NC(=O)NNC(=O)c2ccc(-c3ccccc3)cc2)c1 | · | · | · | · | 3 | · | · | ·
CC1CCC(C(C)C)C2=C1C(C#N)(C#N)C(C#N)(C#N)C(c1ccccc1)N2 (centres undefined) | -2 | 11 | -2 | 1 | 36* | -10 | -32 | -2
CNc1c(NC(=O)c2ccc3c(c2)OCO3)c(=O)oc2ccccc12 | · | · | · | · | 1 | · | · | ·
O=c1/c(=C/c2ccc(O)cc2)sc2nc3cc(Br)cnc3n12 | 1 | 3 | -10 | 1 | 19 | -3 | · | ·
N#Cc1ccc2[nH]c(CO)c(-c3ccccc3)c2c1 | · | · | · | · | -9 | · | · | ·
CCn1c(O)c(C=Nc2ccccc2)sc1=S | 4 | 0 | -13 | 0 | 5 | 1 | · | ·
Cc1c(NC(=O)CN2CCCC(C)C2)ccc2nsnc12 (centres undefined) | -1 | -4 | -3 | 1 | -7 | 1 | · | ·
Nc1nc(-c2cc(O)ccc2[N+](=O)[O-])cc(-c2ccccc2)c1[N+](=O)[O-] | · | · | · | · | 46* | · | -37 | -2
Fc1cccc(C[n+]2csc3ccccc32)c1 | -1 | 0 | -11 | 0 | 34* | -16 | 6 | 0
CN(c1cccc(NC(=O)CCSc2ccccc2)c1)S(C)(=O)=O | 0 | 1 | -7 | 2 | 7 | -2 | · | ·
Clc1cc(Br)ccc1NCc1cccnc1 | · | · | · | · | 6 | · | · | ·
N#C/C(=C/c1ccc(O)c(O)c1)C(=O)NCc1ccc(Cl)cc1 | · | · | · | · | 38* | · | 5 | 0
O=C(O)CCn1c2c(c3ccccc31)CCCC2 | -1 | -2 | 3 | 0 | 45* | -2 | -28 | 4
SMILES | Wee1 degr inh | p97 inhibitor | RBBP9 inh | zVAD death inh | PfM18AAP inh-1 | TNF death inh | PfM18AAP inh-2 | CTSL1 counter
CC1(c2ccccc2Cl)NC(=O)N(CC(=O)NCc2ccc3c(c2)OCO3)C1=O (centres undefined) | · | · | · | · | -6 | · | · | ·
O=c1[nH]n2c(=O)c3c([nH]c2c1N=Nc1cccc(Cl)c1)CCC3 | 6 | -3 | -4 | 0 | 11 | 0 | · | ·
COc1ccc(C2C(C#N)=C(C)NC(C)=C2C(=O)OC(C)C)c(OC)c1 (centres undefined) | 1 | 2 | -10 | 1 | 6 | -3 | · | ·
Nc1nc(Nc2ccccc2)n[nH]1 | -3 | 2 | -10 | 1 | 45* | 1 | 4 | 2
Cc1ccc(CNC(=O)CC2C(=O)Nc3c2c(=O)n(C)c(=O)n3Cc2ccccc2)cc1 (centres undefined) | 1 | 1 | -9 | 0 | 2 | -1 | · | ·
CCC(CC)c1nnc(NC(=O)C2=NNC(=O)CC2)s1 | 1 | 4 | -6 | 2 | 3 | 2 | · | ·
Cc1cccc(C(=O)OCC(=O)NC(C)CCc2ccccc2)c1O (centres undefined) | · | · | · | · | -7 | · | · | ·
O=C(Nc1ccncc1)Nc1cc(Cl)ccc1Cl | · | · | · | · | 0 | · | · | ·
Cc1ccc(C(=O)NC(=S)Nn2cnnc2)cc1 | -1 | -6 | -5 | -1 | 84* | 2 | 60* | -2
Cc1ccc(NC(=O)CN2C(=O)COc3ccc(C)cc32)nc1 | -1 | -3 | -6 | -1 | 2 | 1 | · | ·
COc1ccc(/C=N/Nc2nc(=O)[nH]nc2C)cc1OC | 2 | -5 | -4 | 0 | 1 | -4 | · | ·
O=C(CN(C(=O)c1csnn1)c1cccc(C(F)(F)F)c1)NCCc1ccccc1 | · | · | · | · | -2 | · | · | ·
CCOC(=O)N1CCN(C(=O)C(=O)Nc2sc3c(c2C(N)=O)CC(C)(C)OC3)CC1 | · | · | · | · | 16 | · | · | ·
O=C(Nc1ccc(F)c(Cl)c1)Nn1cnnc1 | · | · | · | · | 76* | · | 60* | -1
Cc1ccc(/C=C/C(=O)Nn2cnnc2)cc1 | 4 | 1 | -6 | -1 | 41* | -18 | 51* | -6
O=C(Nc1ccccc1C(=O)Nc1ccccc1C(=O)O)c1ccccc1 | · | · | · | · | -13 | · | · | ·
S=C(Nc1ccc(Br)cc1Cl)Nn1cnnc1 | -3 | 0 | -3 | 0 | 77* | 1 | 80* | 2
CC(C)CCC(=O)N1CCOC1=O | · | · | · | · | -7 | · | · | ·
COc1ccc(OC)c(-c2csc(N(CC3CCCO3)C(=O)C3CCCCC3)n2)c1 (centres undefined) | -2 | -9 | -2 | 53 | -11 | 3 | · | ·
NNc1ccc(S(=O)(=O)N2CCCCC2)cn1 | 0 | 3 | -2 | 1 | 33* | -1 | 31* | 1
